Measured values taken from ChEMBL document CHEMBL1156462, “Seco-pregnane steroids target the subgenomic RNA of alphavirus-like RNA viruses” (Proc Natl Acad Sci U S A, 2007).
The source made the active and inactive calls. The rule behind the calls is not given here.

Columns and labels:
Tobacco mosaic virus [1] = test: Inhibition of TMV U1 replication in tobacco BY2 protoplast at 50 nM by local lesion assay using Chenopodium quinoa leaves; type: functional, organism-based
Summary of the method: (§1)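 TMV premixed with compound at a range of concentrations used to inoculate tobacco BY-2 protoplasts; virus multiplication then assayed by counting local lesions on the local lesion host Chenopodium quinoa.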

Tobacco mosaic virus [2] = test: Inhibition of TMV U1 replication in tobacco BY2 protoplast by local lesion assay using Chenopodium quinoa leaves; type: functional, organism-based; summary of the method: as §1
Tobacco mosaic virus [3] = test: Decrease in TMV U1 coat protein level in TMV infected tobacco BY2 protoplast at 50 nM by Western blot analysis; type: functional, organism-based
Summary of the method: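 BY-2 protoplasts (5 ml, 1.5 × 10⁶/ml) infected with TMV pretreated with compound; total protein extracted and coat protein detected by Western blot.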

Sindbis virus = test: Antiviral activity against Sindbis virus XJ160 in BHK21 cells assessed as reduction of virus-induced cytopathic effect after 24 hrs; type: functional, organism-based; details: BHK-21
Summary of the method: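 SINV XJ-160 (2 × 10⁵ pfu/ml, thrice plaque-purified) treated with compound for 15 min, adsorbed 1 h to BHK-21 cells at MOI 0.01 in quadruplicate; washed, fresh DMEM with 5% FBS added, cells kept at 37°C, 5% CO₂. Cytopathic morphology scored by light microscopy at 24 hpi.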

[4] = Growth inhibition of hamster BHK21 cells at 100 nM after 48 hrs; type: cell-based, Mesocricetus auratus; details: bhk-21, 48 h, 0.1 µM
Summary of the method: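 BHK-21 cells mock-infected and incubated with 100 nM compound for 48 h; cell morphology and growth examined by light microscopy.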

Tobacco mosaic virus [5] = test: Inhibition of TMV U1 multiplication in tobacco BY2 protoplast at 10 nM assessed as inhibition of local lesions on Chenopodium quinoa leaves by local lesion assay after 3 days postinfection; type: functional; details: U1, 72 h; summary of the method: as §1
Tobacco mosaic virus [6] = test: Inhibition of TMV U1 multiplication in tobacco BY2 protoplast at 20 nM assessed as inhibition of local lesions on Chenopodium quinoa leaves by local lesion assay after 3 days postinfection; type: functional; details: U1, 72 h; summary of the method: as §1
Tobacco mosaic virus [7] = test: Inhibition of TMV U1 multiplication in tobacco BY2 protoplast at 30 nM assessed as inhibition of local lesions on Chenopodium quinoa leaves by local lesion assay after 3 days postinfection; type: functional; details: U1, 72 h; summary of the method: as §1
Tobacco mosaic virus [8] = test: Inhibition of TMV U1 multiplication in tobacco BY2 protoplast at 40 nM assessed as inhibition of local lesions on Chenopodium quinoa leaves by local lesion assay after 3 days postinfection; type: functional; details: U1, 72 h; summary of the method: as §1
Tobacco mosaic virus [9] = test: Inhibition of TMV U1 multiplication in tobacco BY2 protoplast at 50 nM assessed as inhibition of local lesions on Chenopodium quinoa leaves by local lesion assay after 3 days postinfection; type: functional; details: U1, 72 h; summary of the method: as §1
Tobacco mosaic virus [10] = test: Inhibition of TMV U1 multiplication in tobacco BY2 protoplast at 10 nM assessed as local lesion size on Chenopodium quinoa leaves by local lesion assay; type: functional
Tobacco mosaic virus [11] = test: Inhibition of TMV U1 multiplication in tobacco BY2 protoplast at 20 nM assessed as local lesion size on Chenopodium quinoa leaves by local lesion assay; type: functional
Tobacco mosaic virus [12] = test: Inhibition of TMV U1 multiplication in tobacco BY2 protoplast at 30 nM assessed as local lesion size on Chenopodium quinoa leaves by local lesion assay; type: functional
Tobacco mosaic virus [13] = test: Inhibition of TMV U1 multiplication in tobacco BY2 protoplast at 40 nM assessed as local lesion size on Chenopodium quinoa leaves by local lesion assay; type: functional
Tobacco mosaic virus [14] = test: Inhibition of TMV U1 multiplication in tobacco BY2 protoplast at 50 nM assessed as local lesion size on Chenopodium quinoa leaves by local lesion assay; type: functional
Tobacco mosaic virus [15] = test: Antiviral activity against TMV U1 infected Nicotiana tabacum cv K326 plant leaves assessed as inhibition of systemic virus infection; type: functional, organism-based
Tobacco mosaic virus [16] = test: Antiviral activity against GFP-fused TMV U1 infected Nicotiana tabacum cv K326 plant leaves assessed as inhibition of virus movement by GFP fluorescence assay; type: functional, organism-based

IC50 (Tobacco mosaic virus [2]) | Structure (SMILES) | Activity (Tobacco mosaic virus [1]) | Activity (Tobacco mosaic virus [3]) | Activity (Sindbis virus) | Activity [4] | inhibition at 0.01 µM (Tobacco mosaic virus [5]) | inhibition at 0.02 µM (Tobacco mosaic virus [6]) | inhibition at 0.03 µM (Tobacco mosaic virus [7]) | inhibition at 0.04 µM (Tobacco mosaic virus [8]) | inhibition at 0.05 µM (Tobacco mosaic virus [9]) | Activity (Tobacco mosaic virus [10]) | Activity (Tobacco mosaic virus [11]) | Activity (Tobacco mosaic virus [12]) | Activity (Tobacco mosaic virus [13]) | Activity (Tobacco mosaic virus [14]) | Activity (Tobacco mosaic virus [15]) | Activity (Tobacco mosaic virus [16])
25 nM | CO[C@H]1C[C@H](O[C@H]2[C@@H](OC)C[C@H](O[C@@H]3[C@@H](C)O[C@H](O[C@H]4CC[C@@]5(C)C(=CC[C@H]6C(=O)OC7CO[C@]8(C)OC=C(CC[C@@H]65)[C@H]78)C4)C[C@H]3OC)O[C@@H]2C)O[C@@H](C)[C@@H]1O[C@@H]1O[C@H](CO)[C@@H](O[C@@H]2O[C@H](CO)[C@@H](O)[C@H](O)[C@H]2O)[C@H](O)[C@H]1O (stereo not given in full) [PANICULATUMOSIDE D] | Active | Active | Dose-dependent effect | Non-toxic | 6% | 31% | 79% | 88% | 100% | 1.7 mm | 1.6 mm | 1.4 mm | 1.2 mm | 0 mm | Active | Active
25 nM | CO[C@@H]1C[C@@H](O[C@H]2CC[C@@]3(C)C(=CC[C@H]4C(=O)OC5CO[C@]6(C)OC=C(CC[C@@H]43)[C@H]56)C2)O[C@H](C)[C@H]1O[C@H]1C[C@H](O)[C@H](O[C@H]2C[C@@H](OC)[C@@H](O[C@@H]3O[C@H](CO)[C@@H](O[C@@H]4O[C@H](CO)[C@@H](O)[C@H](O)[C@H]4O)[C@H](O)[C@H]3O)[C@H](C)O2)[C@@H](C)O1 (stereo not given in full) [PANICULATUMOSIDE E] | Active | Active | Dose-dependent effect | Non-toxic | 16% | 38% | 73% | 87% | 100% | 1.6 mm | 1.3 mm | 1.2 mm | 1.1 mm | 0 mm | Active | Active
25 nM | CO[C@@H]1C[C@H](O[C@H]2CC[C@@]3(C)C(=CC[C@H]4C(=O)OC5CO[C@]6(C)OC=C(CC[C@@H]43)[C@H]56)C2)O[C@H](C)[C@H]1O (stereo not given in full) [CYNATRATOSIDE A] | Active | Active | Dose-dependent effect | Non-toxic | 20% | 37% | 87% | 93% | 100% | 2.3 mm | 1.8 mm | 1.5 mm | 1.2 mm | 0 mm |  | 
17 nM | C[C@]12OC=C3CC[C@H]4[C@@H](CC=C5C[C@@H](O)CC[C@@]54C)C(=O)OC(CO1)[C@@H]32 (stereo not given in full) [GLAUCOGENIN C] | Active | Active | Dose-dependent effect | Non-toxic | 17% | 60% | 79% | 85% | 100% | 2.1 mm | 1.9 mm | 1.5 mm | 1.3 mm | 0 mm |  | Active
